Experimental data pooled from the literature.
Lines come from different studies, so protocols differ.
Effect on: cell growth or viability

CC1(C)CC[C@]2(C)CC[C@]3(C)[C@H]4CC=C5[C@@H](CC[C@H](O)C5(C)C)[C@]4(C)CC[C@@]3(C)[C@@H]2C1 — IC50 (WI-38; WST-1): 62.9 µM
O=C1CCCCC1=C1Sc2nc3ccc(S(=O)(=O)N4CCCC4)cc3nc2S1 — viability (WI-38; MTT; 50 µM; 24 h): 61.3%
O=C(N[C@@H](Cc1ccccc1)C(=O)c1nc2ccccc2o1)[C@H](Cc1ccccc1)NC(=O)N1CCOCC1 — CC50 (MRC-5 SV2): > 64 µM
COc1cccc2c1C(=O)c1c(O)c3c(c(O)c1C2=O)C[C@@](O)(C(=O)CO)C[C@@H]3O[C@H]1C[C@H](N)[C@H](O)[C@H](C)O1 — viability (WI-38; MTT; 100 µM; 24 h): 7.8%
O=c1cc(-c2ccc(O)c(O)c2)oc2cc(O)cc(O)c12 — IC50 (WI-38; WST-1; 48 h): 90.8 µM
N=C(N)c1ccc(OCCCCCOc2ccc(C(=N)N)cc2)cc1 — CC50 (HaCaT; MTS; 24 h): > 20 µM
O=c1c(O)c(-c2ccc(O)c(O)c2)oc2cc(O)cc(O)c12 — IC50 (WI-38; WST-1; 48 h): 87.6 µM
C[Si](C)(C)c1cc(C(=O)[C@H](Cc2ccccc2)NC(=O)[C@H](Cc2ccccc2)NC(=O)N2CCOCC2)no1 (single isomer, unassigned) — CC50 (MRC-5 SV2): > 64 µM
Cc1cn(CC(c2cn(C)c3ccccc23)c2cn(C)c3ccccc23)nn1 — CC50 (HaCaT; MTS; 24 h): > 20 µM
O=c1[nH]cc(F)c(=O)[nH]1 — IC50 (WI-38; WST-1; 48 h): 63.4 µM
N#CC(C(=O)Nc1cccc(C(F)(F)F)c1)=C1Sc2nc3ccc(S(=O)(=O)N4CCCC4)cc3nc2S1 — viability (WI-38; MTT; 25 µM; 24 h): 67.5%
C[C@@H]1[C@H](O)[C@@H](C)/C=C/C=C/C=C/C=C/C=C/C=C/C=C/[C@H](O[C@@H]2O[C@H](C)[C@@H](O)[C@H](N)[C@@H]2O)C[C@@H]2O[C@](O)(C[C@@H](O)C[C@@H](O)[C@H](O)CC[C@@H](O)C[C@@H](O)CC(=O)O[C@H]1C)C[C@H](O)[C@H]2C(=O)O — CC50 (HaCaT; MTS; 24 h): 7.95 µM
O=Cc1ccc(CO)o1 — IC50 (WI-38; WST-1; 48 h): 78.3 µM
O=C(N[C@@H](Cc1ccccc1)C(=O)c1nccs1)[C@H](Cc1ccccc1)NC(=O)N1CCOCC1 — CC50 (MRC-5 SV2): > 64 µM
CCOC(=O)C(C(C)=O)=C1Sc2nc3ccc(S(=O)(=O)N4CCCC4)cc3nc2S1 — viability (WI-38; MTT; 50 µM; 24 h): 48.2%
O=C(N[C@@H](Cc1ccccc1)C(=O)c1cn(-c2ccccc2)nn1)[C@H](Cc1ccccc1)NC(=O)N1CCOCC1 (single isomer, unassigned) — CC50 (MRC-5 SV2): > 64 µM
CCOC(=O)c1c(C)ncn1CC(c1cn(C)c2ccc([N+](=O)[O-])cc12)c1cn(C)c2ccc([N+](=O)[O-])cc12 — CC50 (HaCaT; MTS; 24 h): > 20 µM
CC(=O)O[C@@H]1c2c(ccc3ccc(=O)oc23)OC(C)(C)[C@@H]1OC(=O)C1(C)OC1C (stereo partly drawn) — IC50 (WI-38; WST-1): 99.6 µM
O=C(N[C@@H](Cc1ccccc1)C(=O)c1c[nH]nn1)[C@H](Cc1ccccc1)NC(=O)N1CCOCC1 — CC50 (MRC-5 SV2): > 64 µM
Nc1ncnc2c1ncn2[C@@H]1O[C@H](CO)[C@@H](O)[C@H]1O — IC50 (WI-38; WST-1; 48 h): 131 µM
O=C(N[C@@H](CCc1ccccc1)C(=O)c1cc(-c2ccccc2)on1)[C@H](Cc1ccccc1)NC(=O)N1CCOCC1 (single isomer, unassigned) — CC50 (MRC-5 SV2): > 64 µM
